Screening results deposited in PubChem BioAssay by The Scripps Research Institute Molecular Screening Center.
This is a sample that favours compounds with a hit; in the whole collection about 3.7% have one here.
NS3 helicase inh – inhibitors of HCV NS3 helicase, primary screen, biochemical, Cy5 molecular beacon fluorescence. 290,000 tested, 0.56% active. NS3 helicase DNA unwinding. inhibition, % at 10.9 µM;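 active = inhibition above the mean of all tested compounds plus 3 SD, set per campaign, cut at about 35% in these data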
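assay system = NS3 helicase fragment of HCV | buffer or medium = MOPS pH 6.5, MgCl2, DTT, Tween20, BSA | timing = 60 min unwinding reaction at 25 °C after ATP addition | signal = Cy5 beacon fluorescence read at start and 1 h | read-out basis = % inhibition of unwinding | control set = low DMSO, high thioflavine S at 110 µM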
TAAR1 agonist – human TAAR1 agonists, primary screen, Fluo-8 calcium fluorescence, CHO RD-HGA16 cells | Trace amine-associated receptor 1 (Homo sapiens), Q96RJ0 | vehicle wells 0%, saturating PEA agonist 100% | activation, % at 3 µM | 360,000 tested, 0.99% active | AID 624467, 2012;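 active = activation above the mean activation of all test compounds in the run plus 3 SD, cut at about 38% in these data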
Target sequence (Q96RJ0 whole entry, looked up): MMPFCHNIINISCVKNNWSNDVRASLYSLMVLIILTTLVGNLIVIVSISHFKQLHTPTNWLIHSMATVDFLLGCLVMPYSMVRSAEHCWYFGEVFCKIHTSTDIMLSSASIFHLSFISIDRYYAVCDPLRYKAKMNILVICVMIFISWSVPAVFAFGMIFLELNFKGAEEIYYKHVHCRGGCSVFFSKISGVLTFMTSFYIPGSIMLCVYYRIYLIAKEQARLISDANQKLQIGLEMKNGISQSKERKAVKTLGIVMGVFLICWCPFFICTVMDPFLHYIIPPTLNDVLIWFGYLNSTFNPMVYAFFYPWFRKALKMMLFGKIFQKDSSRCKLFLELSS
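System: CHO-derived RD-HGA16 cells with stable Gα16 and human TAAR1. Times: 17-24 h plating, Fluo-8 75 min 37 °C, 30 min RT. Measured by: calcium-sensitive Fluo-8 signal, excitation 470-495, emission 515-575 nm. Read-out basis: % activation relative to PEA EC100 response. Control set: DMSO and PEA EC100. Repeats: no replicates (n 1).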
TAAR1 antagonist – human TAAR1 antagonists, primary screen, Fluo-8 calcium fluorescence, CHO RD-HGA16 cells; inhibition, % at 3 µM; antagonist; 360,000 tested, 1.5% active;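 active = inhibition above a per-plate cutoff, the mean inhibition of test compounds on that plate plus 3 SD, cut at about 49% in these data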
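Material: RD-HGA16 CHO cells with stable hTAAR1 and Gα16; Dosing: single nominal final test compound concentration of 3 µM; Schedule: seeding 17-24 h prior, 75-min 37 °C, 30-min RT dye loading; Detection: kinetic Fluo-8 calcium fluorescence measurement; Measure: % inhibition from peak post-agonist over basal fluorescence ratio; Benchmarks: vehicle and agonist controls.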
rCAG binder – binders of r(CAG) RNA repeats, primary screen, biochemical, fluorescence | r(CAG) RNA repeat, TO-PRO-1 dye displacement fluorescence | inhibition, % at 3 µM | 370,000 tested, 1.3% active;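 active = inhibition above the plate cutoff, the mean of all test compounds on that plate plus 3 SD, cut at about 35% in these data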;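 also: higher means more dye released from RNA so lower well fluorescence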
core dimer inh – inhibitors of HCV core protein dimerization, primary screen, biochemical, TR-FRET, high-throughput; TR-FRET GST/Flag-core106 dimerization, 1536-well; inhibition, % at 5 µM; 300,000 tested, 0.33% active; AID 1899, 2009;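 active = inhibition above the mean of all tested compounds plus 3 SD, set per screening campaign, cut at about 45% in these data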
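Assay system: GST-tagged and Flag-tagged HCV core protein residues 1-106 / Times: compound-protein-antibody incubation 4 h at 22.5 °C / Signal: time-resolved FRET, ex 340 nm, em 617 and 671 nm / Evaluation: % inhibition based on acceptor/donor emission ratio / Benchmarks: wells lacking GST-core106 and wells with excess unlabelled core106 / Repeats: singlicate, one well per compound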
Each line names hits and unclear results; the compound was inactive in the other large screens.

O=C(Nc1ccccc1C(=O)O)c1cc(S(=O)(=O)N2CCCCCC2)ccc1Cl	rCAG binder 58
O=C(COc1ncnc2cc([N+](=O)[O-])ccc12)NC(=O)NC1CCCCC1	TAAR1 agonist 41
O=C(CNC(=O)c1ccccn1)N/N=C/c1ccccc1	TAAR1 agonist 40
CC(C)C[C@@H]1COc2cc(Br)ccc2S(=O)(=O)N1Cc1cn(Cc2ccc(C(F)(F)F)cc2)nn1	none (no result: NS3 helicase inh, TAAR1 agonist, TAAR1 antagonist, core dimer inh)
O=C(Nc1cccc(Br)c1)c1ccc(Cl)c(S(=O)(=O)N2CCOCC2)c1	TAAR1 antagonist 73.0
Cc1ccc(-c2nn(-c3ccccc3)cc2CN(Cc2ccccc2)C(=O)c2ccco2)o1	TAAR1 antagonist 56
Cc1c(CCC(=O)O)c(=O)oc2cc3occ(-c4ccc(Cl)cc4)c3cc12	rCAG binder 59
COC(=O)c1ccc2c(=O)[nH]c(CN3c4ccccc4CC3C)nc2c1 (stereo not drawn)	none
CCCCNC(=O)C[C@@H]1C(=O)N(CCc2ccc(Cl)cc2)C2=CCCCC[C@]21C(=O)OC	none (no result: NS3 helicase inh, TAAR1 agonist, TAAR1 antagonist, core dimer inh)
COC(=O)C1CN(CC(C)C)CCS(=O)(=O)N1Cc1cccc(Cl)c1 (stereo not drawn)	none (no result: NS3 helicase inh, TAAR1 agonist, TAAR1 antagonist, core dimer inh)
CCCNC(=O)c1cc2c(c(-c3cccc(-c4ccc(F)cc4)c3)n1)[C@@H](CCO)N(S(=O)C(C)(C)C)C2 (stereo partly drawn)	TAAR1 antagonist 49 (no result: NS3 helicase inh, core dimer inh)
CCCCN1C(=O)C(CC(=O)NCCc2ccccn2)CC(C(=O)N(C(C)C)C(C)C)=C1C (stereo not drawn)	TAAR1 agonist 42 (no result: NS3 helicase inh, core dimer inh)
COc1cccc(NC(=O)CCc2nnc3ccc(N4CCN(c5cccc(OC)c5)CC4)nn23)c1	none (no result: TAAR1 agonist, TAAR1 antagonist, rCAG binder)
CCOP(=O)(c1ccccc1)c1nc(-c2ccccc2C)oc1N1CCCCC1 (stereo not drawn)	TAAR1 agonist 60
COc1ccc(-c2csc(NC(=O)CN3C(=O)C4CC=CCC4C3=O)n2)cc1OC (stereo not drawn)	none
CC(C)c1cc(Nc2cccc(O)c2)cc(C(C)C)c1O	core dimer inh 53 (no result: TAAR1 agonist, TAAR1 antagonist, rCAG binder)
Cc1ccc(-n2c(SCC(=O)c3ccccc3Cl)nnc2-c2cnccn2)cc1	none (no result: NS3 helicase inh, TAAR1 agonist, TAAR1 antagonist, core dimer inh)
CC1Cc2ccccc2N1Cc1nc2cc(Cl)ccc2c(=O)[nH]1 (stereo not drawn)	core dimer inh 72
C[C@@H]1COc2cccc(NCCO)c2S(=O)(=O)N1	none (no result: NS3 helicase inh, core dimer inh)
C=CCN(C)CC#CCCCCl	none (no result: NS3 helicase inh, TAAR1 agonist, TAAR1 antagonist, core dimer inh)
CN(c1ccc(OCC(=O)Nc2ccccc2C(=O)O)cc1)S(=O)(=O)c1ccc(Cl)cc1	rCAG binder 55 (no result: NS3 helicase inh, core dimer inh)
O=c1c2ccccc2nc(/C=C/c2ccc(Br)cc2)n1CCO	none (no result: NS3 helicase inh)
COc1cc2c(cc1OC)[C@@H](NC(=O)c1ccncc1)[C@H](C)[C@H]2c1ccccc1	none (no result: NS3 helicase inh, core dimer inh)
CCCCNC(=O)C[C@@H]1C[C@]2(C(=O)OCC)CCC3=C2N(CCC3)C1=O	none (no result: NS3 helicase inh, TAAR1 agonist, TAAR1 antagonist, core dimer inh)
COc1ccc2c(c1)[C@@H](NC(=O)c1ccncc1)[C@@H]1Cc3ccccc3[C@H]21	none (no result: NS3 helicase inh, core dimer inh)
O=C(Nc1ccc2c(c1)CCC2)c1cc(S(=O)(=O)N2CCN(c3ccccc3)CC2)ccc1Cl	core dimer inh 55
COc1cccc(-c2cnc3c(NC(C)=O)cc(-c4cc(OC)c(OC)c(OC)c4)cn23)c1	TAAR1 antagonist 51 (no result: NS3 helicase inh, core dimer inh)
O=C(NN1C(=O)/C(=C/c2ccc(O)cc2)SC1=S)c1cccc(O)c1	none
COC(=O)c1c(C)oc2ccc(N(C(=O)Oc3ccccc3)S(=O)(=O)c3ccc(Cl)c([N+](=O)[O-])c3)cc12	core dimer inh 64.4 (no result: TAAR1 agonist, TAAR1 antagonist, rCAG binder)
COc1ccc(CN(C)C(=O)c2ccc(COc3ccccc3)cc2)c(OC)c1	none
Cc1cc(=O)n2[nH]c(C)c(-c3ccccc3)c2n1	none
COc1ccc(NC(=O)/C(Cl)=C(/Cl)S(=O)Cc2ccccc2)cn1 (stereo not drawn)	TAAR1 agonist 41, TAAR1 antagonist 74
O=C(NCCc1c[nH]c2ccccc12)OCc1cn(Cc2cc(F)cc(F)c2)nn1	none (no result: NS3 helicase inh, TAAR1 agonist, TAAR1 antagonist, core dimer inh)
